The values that follow come from ChEMBL document CHEMBL1135694, “Optimization of alkylidene hydrazide based human glucagon receptor antagonists. Discovery of the highly potent and orally available 3-cyano-4-hydroxybenzoic acid [1-(2,3,5,6-tetramethylbenzyl)-1H-indol-4-ylmethylene]hydrazide” (J Med Chem, 2002).

Structures are written as SMILES. pIC50, pKi: −log10 of the molar value.

In series [1] the target is Glucagon receptor (Homo sapiens, UniProt P47871). In words: In vitro binding affinity for recombinant human glucagon receptor (hGGR) in BHK cells. The series is classed as cell-based. The method, boiled down: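 Membranes (4 µg) from BHK cells expressing the cloned human glucagon receptor. Compounds were diluted in DMSO, and a glucagon standard curve was run. IC50 given as mean ± SD, n = 3.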
Sequence of Glucagon receptor (Homo sapiens, UniProt P47871) (P47871 whole entry): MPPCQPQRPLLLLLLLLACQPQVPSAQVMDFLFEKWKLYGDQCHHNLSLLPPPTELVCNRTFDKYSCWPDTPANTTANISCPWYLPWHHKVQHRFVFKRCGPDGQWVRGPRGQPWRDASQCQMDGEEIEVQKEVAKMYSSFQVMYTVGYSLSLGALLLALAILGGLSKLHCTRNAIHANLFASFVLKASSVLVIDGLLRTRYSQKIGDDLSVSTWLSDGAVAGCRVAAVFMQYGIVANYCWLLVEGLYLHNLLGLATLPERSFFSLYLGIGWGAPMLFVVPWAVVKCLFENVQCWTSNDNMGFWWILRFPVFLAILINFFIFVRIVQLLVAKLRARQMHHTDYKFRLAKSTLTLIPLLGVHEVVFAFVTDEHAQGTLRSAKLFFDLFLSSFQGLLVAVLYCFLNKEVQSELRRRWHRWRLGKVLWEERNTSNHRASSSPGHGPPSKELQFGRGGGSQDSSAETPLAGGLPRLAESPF

The species named for series [2] is Rattus norvegicus. In words: In vitro metabolic turnover in rat liver microsomes was determined. The settings on record: Microsome. The series is classed as functional. The method, boiled down:
(§1)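 Rat liver microsomes (0.331 mg/mL protein) with 10 µM compound, 1 mM UDP-GA and 1 mM NADPH in KH2PO4 buffer, pH 7.4, at 37 °C. Sampled at 0-30 min (n = 3), stopped with MeCN. Rate was taken from parent disappearance by LC-MS.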
(Microsomes from liver hold many membrane-bound enzymes, among them those of drug oxidation.)

The target of series [3] is Glucagon receptor (Rattus norvegicus) (UniProt P30082). In words: (§2) In vitro binding affinity towards rat glucagon receptor.
Sequence of Glucagon receptor (Rattus norvegicus) (P30082 whole entry): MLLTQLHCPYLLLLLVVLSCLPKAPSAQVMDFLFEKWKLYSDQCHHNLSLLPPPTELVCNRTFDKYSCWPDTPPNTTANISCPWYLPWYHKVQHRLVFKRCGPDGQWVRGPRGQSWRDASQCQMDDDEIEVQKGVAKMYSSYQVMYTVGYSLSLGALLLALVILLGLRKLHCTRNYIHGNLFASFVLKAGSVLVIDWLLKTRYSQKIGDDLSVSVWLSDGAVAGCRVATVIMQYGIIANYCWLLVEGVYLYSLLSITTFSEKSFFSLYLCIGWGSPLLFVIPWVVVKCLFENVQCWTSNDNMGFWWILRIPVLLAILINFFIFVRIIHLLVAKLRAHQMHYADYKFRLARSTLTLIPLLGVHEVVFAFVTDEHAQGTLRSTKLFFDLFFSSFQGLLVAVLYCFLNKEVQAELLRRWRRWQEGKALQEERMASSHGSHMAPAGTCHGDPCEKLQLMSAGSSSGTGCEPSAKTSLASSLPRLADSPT
Series [4] has as its target Glucagon receptor (Rattus norvegicus, UniProt P30082). Described as §2.
Series [5] can be described thus: Oral bioavailability in dog. The settings on record: in vivo. The series is classed as ADME, organism-based, Canis lupus familiaris. The procedure, abridged:
(§3)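 Four purpose-bred male beagle dogs, 11-19 kg, 15-18 months old. Dosed 0.5 mg/kg intravenously, or 2.0 mg/kg perorally by gavage using the same dosing solution as the iv dose. Blood was sampled at set times from predose to 4 h postdose and assayed by LC-MS-MS. PK parameters were derived by noncompartmental analysis; half-lives are given as harmonic means.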

The nature of series [6]: Half life period after intravenous administration (0.5 mg/kg) in dog was determined. The series is classed as ADME, organism-based, Canis lupus familiaris. The settings on record: in vivo. The method, boiled down:
as §3

Series [7] in a line: tmax in dog was determined; range 30-45. The settings on record: in vivo.
The species entered for series [8] is Rattus norvegicus. In words: Inhibitory activity against glucogon-stimulated glucose production from isolated primary rat hepatocytes. Type of series: functional. The settings on record: hepatocyte. The procedure, abridged:
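Hepatocytes came from fed male Sprague-Dawley rats by two-step perfusion and were glycogen-loaded with 15 mM glucose and 10 nM insulin for 24 h. Cells were then given compound (0-1000 nM) plus 0.5 nM glucagon for 70 min in HEPES/bicarbonate buffer with 0.1% HSA, pH 7.4, 37 °C. Released glucose and glycogen were measured. Ki came from Schild analysis; mean ± SEM of four hepatocyte preparations.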

The nature of series [9]: tmax after peroral administration (2 mg/kg) in dog was determined; range 30-45. The series is classed as ADME, organism-based, Canis lupus familiaris. Particulars: in vivo, po. The method, boiled down: as §3
Series [10] is described as follows: Turnover in rat liver microsomes. The series is classed as ADME, Microsome. The procedure, abridged: as §1

Sequence of Glucagon receptor (Rattus norvegicus, UniProt P30082) (P30082 whole entry): as above

Regarding `O=C(N/N=C/c1ccc(CO)c2ccccc12)c1ccc(O)c(Cl)c1Cl`, the pIC50 on Glucagon receptor [1] is 7.27. Further, the Metabolism (pM min-1 mg-1) in the series filed under Rattus norvegicus [2] was 103.
The molecule `Cc1cc(C)c(C)c(Cn2ccc3c(/C=N/NC(=O)c4ccc(O)c(C#N)c4)cccc32)c1C` returned a Kb in series [3] of 0.38 nM. Further, the pIC50 on Glucagon receptor [1] was 8.64; at Glucagon receptor [4], 9.37. The same molecule returned a bioavailability in series [5] of 15%. For the same molecule, the half-life in series [6] was 66.6 min. For the same molecule, the Tmax in series [7] and in series [9] was 30 min throughout. The molecule also gave a pKi in the series listed under Rattus norvegicus [8] of 7.85. This molecule gave a Metabolism in series [10] of 34 pmol/min/mg.
Turning to `CN(C)CCN(Cc1ccccc1)C(=O)Cc1ccc(/C=N/NC(=O)c2ccc(O)c(C#N)c2)c2ccccc12`, the pIC50 at Glucagon receptor [1] is 7.98. In addition, the Metabolism in [10] was found to be 240 pmol/min/mg.
In the same order, the values of `O=C(N/N=C/c1cccc2c1ccn2Cc1ccc(Cl)c(Cl)c1)c1ccc(O)c(Cl)c1` are 7.56 and 190 pmol/min/mg.
For `Cc1cc(C)c(C)c(Cn2ccc3c(/C=N/NC(=O)c4ccc(O)c(Cl)c4)cccc32)c1C`, in that order: 8.28 and 105 pmol/min/mg.
In the same order, the values of `O=C(N/N=C/c1ccc(CC(=O)N2CCN(c3ccc(F)cc3)CC2)c2ccccc12)c1ccc(O)c(Cl)c1` are 7.91 and 160 pmol/min/mg.
As for `CN1CCN(C(=O)Cc2ccc(/C=N/NC(=O)c3ccc(O)c(Cl)c3)c3ccccc23)CC1`, the negative-log IC50 (pIC50) on Glucagon receptor [1] is 6.57. Also, the Metabolism in series [10] was determined as 283 pmol/min/mg.
For `COc1cc(/C=N/NC(=O)c2ccc(O)c(Cl)c2)ccc1NC(=O)COc1ccc(OC(F)(F)F)cc1`, in that order: 7.14 and 136 pmol/min/mg.
For `O=C(N/N=C/c1ccc(CS(=O)(=O)Cc2ccc(OC(F)(F)F)cc2)c2ccccc12)c1ccc(O)c(Cl)c1`, in that order: 8.17 and 14 pmol/min/mg.
With `CC(C)S(=O)(=O)c1ccc(/C=N/NC(=O)c2ccc(O)c(Cl)c2)c2ccccc12`, the negative-log IC50 (pIC50) at Glucagon receptor [1] was 6.45. This molecule showed a Metabolism in series [10] of 110 pmol/min/mg.

The term pIC50 denotes −log10 of the IC50, conventionally taken in molar units. As usually defined, the bioavailability is the share of a dose that reaches the circulation, judged against a reference dose that is usually intravenous. A lower bioavailability goes with little systemic uptake. As usually defined, the half-life is the time in which the quantity being followed falls by half. A low value points to fast loss. Usually Tmax stands for the time from dosing to the highest level. A word on the pKi: it is the Ki on a negative log10 scale, so that one unit is a factor of ten. Lower therefore signals a high Ki.
